According to ChEMBL document CHEMBL3352447, “Structural development studies of PPARs ligands based on tyrosine scaffold” (Eur J Med Chem, 2015):
Active and inactive are the calls of the source. No cut-off for these calls is given here.

Key:
Assay type in all cases: cell-based
[1] = molecular target: T1, Peroxisome proliferator-activated receptor gamma (Homo sapiens, UniProt P37231); experiment: Agonist activity at human GAL4-PPARgamma ligand binding domain expressed in human HepG2 cells by luciferase reporter gene assay
T1 sequence (P37231 whole entry): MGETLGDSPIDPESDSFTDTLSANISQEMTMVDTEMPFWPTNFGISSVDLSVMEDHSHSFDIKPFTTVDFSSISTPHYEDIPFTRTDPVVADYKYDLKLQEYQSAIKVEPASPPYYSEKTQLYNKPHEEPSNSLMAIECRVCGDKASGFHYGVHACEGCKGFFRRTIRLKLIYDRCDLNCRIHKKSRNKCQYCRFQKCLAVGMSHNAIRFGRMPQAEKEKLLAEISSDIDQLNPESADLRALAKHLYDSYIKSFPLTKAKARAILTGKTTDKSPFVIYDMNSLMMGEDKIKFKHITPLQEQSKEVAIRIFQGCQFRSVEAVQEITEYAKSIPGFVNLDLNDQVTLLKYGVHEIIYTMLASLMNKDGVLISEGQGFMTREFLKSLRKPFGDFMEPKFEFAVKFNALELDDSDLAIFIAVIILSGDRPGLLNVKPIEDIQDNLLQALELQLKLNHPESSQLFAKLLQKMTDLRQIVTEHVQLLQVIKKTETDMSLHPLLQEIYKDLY
Method in brief: (§1)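 HepG2 cells grown in MEM with 10% heat-inactivated FBS, penicillin/streptomycin, 37 °C, 5% CO2. 10^5 cells/well seeded, transfected after 24 h by calcium phosphate with Gal4-PPAR LBD expression plasmid (30 ng), pGal5TKpGL3 luciferase reporter (100 ng) and pCMVbgal (250 ng). Ligand added 4 h post-transfection for 20 h, in triplicate. Luciferase read in cell extracts, with β-galactosidase measured using ONPG.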

[2] = molecular target: T2, Peroxisome proliferator-activated receptor gamma (Homo sapiens) (UniProt P37231); experiment: Agonist activity at human GAL4-PPARgamma ligand binding domain expressed in human HepG2 cells assessed as maximum fold induction by luciferase reporter gene assay relative to rosiglitazone; method in brief: as §1
T2 sequence (whole entry): T1 sequence (P37231 whole entry)

[3] = molecular target: T3, Peroxisome proliferator-activated receptor delta (Homo sapiens, UniProt Q03181); experiment: Agonist activity at human GAL4-PPARdelta ligand binding domain expressed in human HepG2 cells by luciferase reporter gene assay
T3 sequence (Q03181 whole entry): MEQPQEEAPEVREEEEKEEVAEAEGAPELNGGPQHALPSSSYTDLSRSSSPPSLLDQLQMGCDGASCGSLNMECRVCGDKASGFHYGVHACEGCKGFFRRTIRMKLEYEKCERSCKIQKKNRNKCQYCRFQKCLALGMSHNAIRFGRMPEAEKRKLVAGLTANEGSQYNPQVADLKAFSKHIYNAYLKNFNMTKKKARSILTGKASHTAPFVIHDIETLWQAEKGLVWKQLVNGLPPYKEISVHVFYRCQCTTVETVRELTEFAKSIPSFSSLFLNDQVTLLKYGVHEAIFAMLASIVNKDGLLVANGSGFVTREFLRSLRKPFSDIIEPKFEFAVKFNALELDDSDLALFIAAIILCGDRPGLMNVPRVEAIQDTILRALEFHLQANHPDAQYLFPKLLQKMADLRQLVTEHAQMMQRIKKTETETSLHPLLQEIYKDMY

[4] = molecular target: T4, Peroxisome proliferator-activated receptor alpha (Homo sapiens, UniProt Q07869); experiment: Agonist activity at human GAL4-PPARalpha ligand binding domain expressed in human HepG2 cells by luciferase reporter gene assay; method in brief: as §1
T4 sequence (Q07869 whole entry): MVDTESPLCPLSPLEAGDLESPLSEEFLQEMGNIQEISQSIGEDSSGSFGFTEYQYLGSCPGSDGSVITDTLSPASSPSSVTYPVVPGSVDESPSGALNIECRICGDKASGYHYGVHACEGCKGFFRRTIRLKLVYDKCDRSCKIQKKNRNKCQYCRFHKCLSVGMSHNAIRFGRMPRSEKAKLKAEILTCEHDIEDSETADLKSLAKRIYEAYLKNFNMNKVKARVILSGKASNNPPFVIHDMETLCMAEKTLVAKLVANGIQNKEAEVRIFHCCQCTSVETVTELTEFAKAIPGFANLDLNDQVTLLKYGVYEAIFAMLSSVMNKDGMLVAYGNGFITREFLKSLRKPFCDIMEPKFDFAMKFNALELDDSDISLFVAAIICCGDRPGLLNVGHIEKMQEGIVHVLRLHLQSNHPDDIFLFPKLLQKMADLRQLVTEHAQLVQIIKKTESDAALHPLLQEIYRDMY

[5] = molecular target: T5, Peroxisome proliferator-activated receptor alpha (Homo sapiens) (UniProt Q07869); experiment: Agonist activity at human GAL4-PPARalpha ligand binding domain expressed in human HepG2 cells assessed as maximum fold induction by luciferase reporter gene assay relative to Wy-14643; method in brief: as §1
T5 sequence (whole entry): T4 sequence (Q07869 whole entry)

Row | Compound | EC50 ([1]; hepg2) | Emax [2] | EC50 ([1]; read-out: EC50) | EC50 [3] | EC50 [4] | Emax [5]
1 | Cc1cccc(Nc2cc(Cl)nc(SCC(=O)O)n2)c1C [PIRINIXIC ACID] | Not Active | inactive | – | – | – | –
2 | C/C(=C\C(=O)c1ccccc1)NC(Cc1ccc(OCCCOc2ccc(/N=N/c3ccccc3)cc2)cc1)C(=O)O (stereo not given) | – | 31% | 1370 nM | Not Active | – | 8%
3 | CCCc1c(OCCCOc2ccc(OCC(=O)O)cc2)ccc(C(C)=O)c1O | Not Active | – | – | – | Not Active | –
4 | C/C(=C\C(=O)c1ccccc1)NC(Cc1ccc(OCCOc2ccc(/C=C/c3ccc(C(F)(F)F)cc3)cc2)cc1)C(=O)O (stereo not given) | – | 69% | 84 nM | Not Active | Not Active | –
5 | COc1ccc(/N=N/c2ccc(OCCCOc3ccc(CC(N/C(C)=C/C(=O)c4ccccc4)C(=O)O)cc3)cc2)cc1 (stereo not given) | – | 24% | – | Not Active | Not Active | –
6 | CN(CCOc1ccc(CC2SC(=O)NC2=O)cc1)c1ccccn1 (stereo not given) [ROSIGLITAZONE] | – | – | – | – | Not Active | inactive
7 | O=C(/C=C/c1ccccc1)NC(Cc1ccc(OCCOc2ccc(/C=C/c3ccccc3)cc2)cc1)C(=O)O (stereo not given) | – | 45% | 640 nM | Not Active | Not Active | –
8 | C/C(=C\C(=O)c1ccccc1)NC(Cc1ccc(OCCCOc2ccc(/N=N/c3ccc(Cl)cc3)cc2)cc1)C(=O)O (stereo not given) | – | 59% | 47 nM | Not Active | Not Active | –
9 | CC(=O)/C=C(\C)NC(Cc1ccc(OCCOc2ccc(/C=C/c3ccccc3)cc2)cc1)C(=O)O (stereo not given) | – | 61% | 250 nM | Not Active | Not Active | –
10 | C/C(=C\C(=O)c1ccccc1)NC(Cc1ccc(OCCOc2ccc(/N=N/c3ccccc3)cc2)cc1)C(=O)O (stereo not given) | – | 54% | 183 nM | Not Active | Not Active | –

Results, then the compound that gave them:

Row | EC50 ([1]; hepg2) | Emax [2] | EC50 ([1]; read-out: EC50) | EC50 [3] | EC50 [4] | Emax [5] | Compound
11 | – | 77% | 21 nM | Not Active | Not Active | – | C/C(=C\C(=O)c1ccccc1)NC(Cc1ccc(OCCOc2ccc(/C=C/c3ccc(C)cc3)cc2)cc1)C(=O)O (stereo not given)
12 | – | 46% | 32 nM | Not Active | Not Active | – | C/C(=C\C(=O)c1ccccc1)NC(Cc1ccc(OCCCOc2ccc(/C=C/c3ccc(C(F)(F)F)cc3)cc2)cc1)C(=O)O (stereo not given)
13 | – | 50% | 26 nM | Not Active | Not Active | – | C/C(=C\C(=O)c1ccccc1)NC(Cc1ccc(OCCOc2ccc(/C=C/c3ccc(Cl)cc3)cc2)cc1)C(=O)O (stereo not given)
14 | – | 65% | 47 nM | Not Active | – | 9% | C/C(=C\C(=O)c1ccccc1)NC(Cc1ccc(OCCCOc2ccc(/C=C/c3ccccc3)cc2)cc1)C(=O)O (stereo not given)
15 | – | 54% | 29 nM | Not Active | Not Active | – | C/C(=C\C(=O)c1ccccc1)NC(Cc1ccc(OCCCOc2ccc(/N=N/c3ccc([N+](=O)[O-])cc3)cc2)cc1)C(=O)O (stereo not given)
16 | – | 75% | 12 nM | Not Active | – | 20% | C/C(=C\C(=O)c1ccccc1)NC(Cc1ccc(OCCOc2ccc(/C=C/c3ccccc3)cc2)cc1)C(=O)O (stereo not given)
17 | – | 56% | 12 nM | Not Active | Not Active | – | C/C(=C\C(=O)c1ccccc1)NC(Cc1ccc(OCCCOc2ccc(/C=C/c3ccc(Cl)cc3)cc2)cc1)C(=O)O (stereo not given)
18 | – | 52% | 39 nM | Not Active | Not Active | – | C/C(=C\C(=O)c1ccccc1)NC(Cc1ccc(OCCOc2ccc(/N=N/c3ccc(Cl)cc3)cc2)cc1)C(=O)O (stereo not given)
